Test results published in ChEMBL document CHEMBL4699552, “Paecilosetin Derivatives as Potent Antimicrobial Agents from Isaria farinosa” (J Nat Prod, 2020).

What was measured:
Staphylococcus aureus [1] = assay: Antimicrobial activity against methicillin-sensitive Staphylococcus aureus ATCC 29213 assessed as reduction in microbial growth after 24 hrs by microdilution method; format: functional
Method in brief: (§1)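 Bacterial MICs by CLSI M7 broth microdilution on ATCC strains. Concentrations ran from 256 to 0.5 µg/mL, with 24 h incubation at 35 °C. MIC is the lowest concentration with no visible growth. Duplicate assays.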

Staphylococcus aureus [2] = assay: Antimicrobial activity against methicillin-resistant Staphylococcus aureus ATCC 33591 assessed as reduction in microbial growth after 24 hrs by microdilution method; format: functional
Method in brief: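 Broth microdilution per CLSI M7; test range 256 to 0.5 µg/mL; plates incubated at 35 °C and read at 24 h for bacteria; MIC taken as lowest concentration preventing visible growth in the wells; run in duplicate.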

Trichophyton rubrum = assay: Antifungal activity against Trichophyton rubrum SNB-TR1 assessed as reduction in microbial growth after 5 days by microdilution method; format: functional; conditions: SNB-TR1, 120 h, time 5 day
Method in brief: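 CLSI M38 broth microdilution on a clinical dermatophyte isolate. Serial dilutions from 256 to 0.5 µg/mL, incubated at 35 °C and read after 5 days. MIC is the lowest concentration preventing visible growth. Run in duplicate.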

Escherichia coli = assay: Antimicrobial activity against Escherichia coli ATCC 25922 assessed as reduction in microbial growth after 24 hrs by microdilution method; format: functional; method in brief: as §1
MRC5 = assay: Cytotoxicity against human MRC5 cells assessed as reduction in cell viability after 72 hrs by CellTiter Glo assay; format: cell-based; conditions: MRC5, 72 h
Method in brief: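 Lung fibroblasts from ATCC, grown in DMEM with 10% FCS and 1% glutamine at 37 °C under 5% CO2, were seeded at 3 × 10^3 cells/well. After 24 h they were dosed at 10 final concentrations by serial dilution in medium, with vehicle controls. After 72 h, viability was read by CellTiter Glo luminescence (15 min). Triplicate runs; IC50 from four- or five-parameter logistic fits.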

Candida albicans [3] = assay: Antifungal activity against Candida albicans ATCC 10231 assessed as reduction in microbial growth after 48 h by microdilution method; conditions: ATCC 10231, 48 h
Candida albicans [4] = assay: Antifungal activity against Candida albicans ATCC 10231 assessed as reduction in microbial growth after 5 days by microdilution method; format: functional; conditions: ATCC 10231, 120 h, time 5 day

Compound: C/C=C1\NC(=O)C(C(=O)[C@@]2(C)[C@@H]3CC[C@@H](CO)C[C@H]3C=C[C@H]2/C=C/C)=C1O
- MIC (Staphylococcus aureus [1]): 64 µg/mL
- MIC (Staphylococcus aureus [2]): 128 µg/mL
- MIC (Trichophyton rubrum): > 256 µg/mL
- MIC (Escherichia coli): > 256 µg/mL
- IC50 (MRC5): 106 µM
- MIC (Candida albicans [3]): > 256 µg/mL

Compound: Cc1onc(-c2ccccc2)c1C(=O)N[C@@H]1C(=O)N2[C@@H]1SC(C)(C)[C@@H]2C(=O)O [OXACILLIN]
- MIC (Staphylococcus aureus [1]): 0.25 µg/mL

Compound: C/C=C/[C@@H]1C=C[C@@H]2C[C@H](C)CC[C@H]2[C@]1(C)/C(O)=C1\C(=O)N[C@@H]([C@@H](C)O)C1=O
- MIC (Staphylococcus aureus [1]): 8 µg/mL
- MIC (Staphylococcus aureus [2]): 16 µg/mL
- MIC (Trichophyton rubrum): 64 µg/mL
- MIC (Escherichia coli): > 256 µg/mL
- IC50 (MRC5): 50.3 µM
- MIC (Candida albicans [3]): 128 µg/mL

Compound: C/C=C1\NC(=O)C(C(=O)[C@@]2(C)[C@@H]3CC[C@@H](C)C[C@H]3C=C[C@H]2/C=C/C)=C1O
- MIC (Staphylococcus aureus [1]): 2 µg/mL
- MIC (Staphylococcus aureus [2]): 1 µg/mL
- MIC (Trichophyton rubrum): 32 µg/mL
- MIC (Escherichia coli): > 256 µg/mL
- IC50 (MRC5): 24.2 µM
- MIC (Candida albicans [3]): 32 µg/mL

Compound: C/C=C/[C@@H]1C=C[C@@H]2C[C@H](C)CC[C@H]2[C@]1(C)/C(O)=C1\C(=O)N[C@@H]([C@H](C)O)C1=O
- MIC (Staphylococcus aureus [1]): 2 µg/mL
- MIC (Staphylococcus aureus [2]): 2 µg/mL
- MIC (Trichophyton rubrum): 32 µg/mL
- MIC (Escherichia coli): > 256 µg/mL
- IC50 (MRC5): 40 µM
- MIC (Candida albicans [3]): 16 µg/mL

Compound: OC(Cn1cncn1)(Cn1cncn1)c1ccc(F)cc1F [FLUCONAZOLE]
- MIC (Candida albicans [4]): 1 µg/mL
- MIC (Trichophyton rubrum): 4 µg/mL

Compound: C/C=C/[C@@H]1C=C[C@@H]2C[C@H](CO)CC[C@H]2[C@]1(C)/C(O)=C1\C(=O)N[C@@H]([C@H](C)O)C1=O
- MIC (Staphylococcus aureus [1]): > 256 µg/mL
- MIC (Staphylococcus aureus [2]): > 256 µg/mL
- MIC (Trichophyton rubrum): > 256 µg/mL
- MIC (Escherichia coli): 256 µg/mL
- MIC (Candida albicans [3]): > 256 µg/mL

Compound: GENTAMICIN
- MIC (Escherichia coli): 8 µg/mL

Compound: C/C=C/[C@@H]1C=C[C@@H]2C[C@H](CO)CC[C@H]2[C@]1(C)/C(O)=C1\C(=O)N[C@@H]([C@@H](C)O)C1=O
- MIC (Staphylococcus aureus [1]): > 256 µg/mL
- MIC (Staphylococcus aureus [2]): > 256 µg/mL
- MIC (Trichophyton rubrum): > 256 µg/mL
- MIC (Escherichia coli): > 256 µg/mL
- MIC (Candida albicans [3]): > 256 µg/mL
